FLuc act counter: FLuc activators, initial screening, artefact control for FLuc-dependent activation tests, biochemical, ATPlite luminescence | Luciferin 4-monooxygenase (Photinus pyralis), P08659 | ATPlite luciferase biochemical, 10 min; 0 = ATP-free wells, 1 = DMSO control | activation factor at 10 µM | 200,000 tested, under 10 active;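 active = luciferase activation factor, scaled between plate controls, of at least 2 with compound at 10 µM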
Target sequence (P08659 whole entry, looked up): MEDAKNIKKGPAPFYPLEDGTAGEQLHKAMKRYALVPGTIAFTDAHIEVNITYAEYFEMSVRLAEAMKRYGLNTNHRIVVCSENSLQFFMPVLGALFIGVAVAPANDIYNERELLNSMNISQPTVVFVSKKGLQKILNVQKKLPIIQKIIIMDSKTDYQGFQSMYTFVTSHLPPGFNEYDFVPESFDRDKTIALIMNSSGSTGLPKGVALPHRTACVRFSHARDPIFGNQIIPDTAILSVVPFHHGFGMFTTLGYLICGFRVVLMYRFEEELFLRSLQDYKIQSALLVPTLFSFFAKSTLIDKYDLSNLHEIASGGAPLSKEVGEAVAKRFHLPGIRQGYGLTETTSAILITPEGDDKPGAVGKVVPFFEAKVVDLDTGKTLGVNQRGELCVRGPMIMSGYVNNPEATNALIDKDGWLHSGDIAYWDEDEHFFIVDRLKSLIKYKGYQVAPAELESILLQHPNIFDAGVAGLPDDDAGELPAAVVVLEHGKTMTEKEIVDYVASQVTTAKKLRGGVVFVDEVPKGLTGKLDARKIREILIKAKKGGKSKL
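assay system = Luciferase/luciferin detection reagent, cell-free biochemical luciferase assay | also added = ATP substrate | times = 10 min post-reagent at room temperature | measured by = luminescence from luciferase reaction | measure = luciferase activation, seen as luminescence increase over controls | benchmarks = low control with PBS replacing ATP, high control enzyme plus ATP without compound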
C8 TRAIL sens: viability loss with TRAIL in NB7+C8 cells, primary screen, TRAIL sensitizer project, cell-based, ATPlite luminescence. inhibition (viability loss, TRAIL sensitization), % at 10 µM. AID 624354, 2012. 360,000 tested, 1% active;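 active = compounds causing at least 50% loss of cell viability in the single-dose screen, relative to plate controls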
Platelet DG rel: inhibitors of platelet dense granule secretion, primary screen, cell-based, MLPCN, human platelets; 300,000 tested, 0.22% active; AID 1663, 2009; inhibition, %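 (compounds screened at 7.5 µM in platelet-rich plasma)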; human platelet-rich plasma, SFLLRN dense granule ATP release, luminescence;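 active = mean replicate score, as percent of positive control, at or above 50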
PPC-1+TRAIL kill: compounds killing PPC-1 cancer cells with TRAIL present, primary screen, TRAIL potentiator project, ATPLite luminescence, uHTS; cell killing (% activity), % at 4 µM or 5 µM; 220,000 tested, 0.41% active; PPC-1 cells + TRAIL, ATPLite viability luminescence; AID 1443, 2008;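 active = cell killing above 50% in the first pass at 4 µM, then a duplicate retest at 5 µM averaging 50% or more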;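 also: plate controls were cells with TRAIL plus DMSO for no effect and medium-only wells lacking cells for full effect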
FLuc inhib CS: firefly luciferase enzyme inhibitors, primary screen, artefact control for luciferase-based inhibitor screens, biochemical, luminescence, ATPLite | Luciferin 4-monooxygenase (Photinus pyralis), P08659 | 10 min | inhibition, % at 10 µM | 200,000 tested, 1.5% active;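 active = inhibition above about 50% when tested at 10 µM, limit read from the data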
The depositor's hits bear a star; / = no result given. Only some compounds are listed: those with a hit (about 1.6% of all), similar ones and a draw of the others.

SMILES	FLuc act counter	C8 TRAIL sens	Platelet DG rel	PPC-1+TRAIL kill	FLuc inhib CS
C(=Cc1c[nH]c2ccccc12)c1nccc2ccccc12	/	73*	/	/	/
CCOC(=O)c1sc2nc3c(SCC(=O)O)cc(C(=O)c4ccccc4O)cn3c(=O)c2c1C	0.2	53*	-1	21	79*
CCCCN1C(=O)C(CC(=O)NCc2cccc3ccccc23)CC(C(=O)N(C(C)C)C(C)C)=C1C (stereo not drawn)	/	-12	/	/	/
CC(=O)c1nn(-c2ccccc2)cc1C(=O)c1cccc(Br)c1	1.1	-5	-13	2	-8
Cc1ccc2nc(-c3ccc(O)cc3)oc2c1	/	79*	19	/	/
O=C(NC(=S)Nc1ccc(CN2CCOCC2)cc1)c1cc2ccccc2o1	1.1	0	4	19	-7
O=C(NCc1cccs1)c1cc(-c2ccc(O)cc2)on1	/	-1	-1	16	/
O=C(COC(=O)c1c[nH]c(=O)[nH]c1=O)Nc1ccccc1Br	/	2	82*	-1	/
CN(C)c1ccc(N/C=C/C(=O)c2ccco2)cc1	0	62*	68*	25	96*
COc1ccc(-n2ncc3c(N4CCN(c5cccc(C)c5C)CC4)ncnc32)cc1	/	9	-2	/	/
O=C(CCl)N(c1ccccc1)C1CCCCC1	1	95*	1	16	1
O=C(N/N=C/c1ccc2c(c1)OCO2)c1ccc2c(c1)OCO2	/	40	-14	/	/
O=C1C(=Cc2cccc(Cl)c2)Cc2ccccc21	/	5	/	/	/
Cc1ccc(C(=O)Nc2ccc3c(c2)OCCO3)c(Cl)c1	/	83*	10	/	/
Cc1ccc(C(=O)Nc2ccc3c(c2)OCCO3)cc1	/	84*	9	/	/
Cc1ccc(S(=O)(=O)Nc2cccc3ncccc23)cc1	/	-10	14	12	/
COc1ccc(-c2nnc(-c3cc(OC)c(OC)c(OC)c3)o2)cc1OC	1.1	7	66*	27	-9
CC(C)(C)c1ccc(C(=O)Nc2cccc(S(=O)(=O)NC3=NCCC3)c2)cc1	/	86*	/	/	/
CN(C)CCCNC(=O)C[C@H]1C[C@H](C(=O)N2CCCCC2)[C@@]2(CCc3ccccc3)c3[nH]c4ccc(Cl)cc4c3CCN2C1=O	/	66*	/	/	/
Fc1cccc2sc(Nc3nnc(-c4ccccc4)o3)nc12	0.2	53*	10	40	77*
COc1ccc(NC(=O)C2(C)Cc3c(-c4cccc(NC(C)=O)c4)ccnc3O2)cn1 (stereo not drawn)	/	13	/	/	/
C=CCn1c(/N=C/c2ccc(OC)cc2)nc2ccccc21	/	0	-1	/	/
Cc1ccc(CSc2nc3ccncc3n2CC(=O)Nc2cc(C)cc(C)c2)cc1	0.5	51*	-3	19	50*
COc1ccc(-c2nc3ccccn3c2CN2CCN(c3ccccc3F)CC2)cc1	1	18	-11	4	1
COC(=O)CSc1nc2cc(C)ccc2cc1C#N	1	56*	2	42	-1
SMILES	FLuc act counter	C8 TRAIL sens	Platelet DG rel	PPC-1+TRAIL kill	FLuc inhib CS
Cc1cccc(-n2ncc3c(NC4CCCCC4)ncnc32)c1	0.3	73*	-6	36	70*
Cc1cccc(NC(=O)CNC(=O)Cn2ncc(Cl)c(Cl)c2=O)c1C	/	74*	/	/	/
CCN(Cc1ccccc1)c1ccc(/C=C(\C#N)c2ccccn2)cc1	0.8	8	8	28	21
Cc1cc(/C=C2\C(=O)NN(c3ccccc3)C2=O)c(C)n1-c1ccccc1O	/	3	9	28	/
CC(=O)N1CCc2c(sc(NC(=O)c3ccc([N+](=O)[O-])o3)c2C(N)=O)C1	/	62*	/	/	/
CC1(C(=O)Nc2ccc3c(c2)OCO3)CCN1C(=O)CCC1CCCC1 (stereo not drawn)	/	-1	/	/	/
Cc1ccc(/C=N/Nc2cn[nH]c(=O)n2)o1	1.1	-11	1	6	-6
COc1cc2c(cc1NC(=O)c1cccc([N+](=O)[O-])c1)oc1ccccc12	1	50*	-4	18	3
Oc1ccc(-c2cn3cc(C(F)(F)F)ccc3n2)cc1	0.1	89*	36	85*	95*
CCN(CC)S(=O)(=O)c1cccc(NC(=O)CC2CCCC2)c1	/	-5	-30	/	/
CC(C)c1ccc2[nH]c(O)c(N=NC(=O)c3cccc(S(=O)(=O)Nc4cccc(Cl)c4)c3)c2c1	/	50*	-1	6	/
Cc1cccc(NC(=S)NNC(=O)c2cccc([N+](=O)[O-])c2)c1	/	4	14	-4	/
Cc1cc(C)c2nc(NNC(=O)c3ccc(S(=O)(=O)N4CC(C)CC(C)C4)cc3)sc2c1 (stereo not drawn)	1	32	-1	6	-2
COc1ccc2nc(-c3ccc(N)cc3)[nH]c2c1	0.4	34	29	25	65*
CC1CCCC(NC(=O)CSc2nnc(-c3cccnc3)o2)C1C (stereo not drawn)	/	1	/	/	/
COc1ccc(OC)c2sc(N(CCN(C)C)C(=O)/C=C/c3cccs3)nc12	/	93*	-2	/	/
O=c1[nH]c2ccccc2c2nc3ccccn3c12	0.5	28	2	7	54*
CC[C@@H]1Cc2[nH]c(=O)[nH]c(=O)c2[C@H](c2ccc(Cl)cc2)O1	/	-8	/	/	/
O=C(Nc1nc2ccccc2s1)c1ccc2sc([C@H]3C[C@H](O)[C@@H](CO)O3)nc2c1	/	48	/	/	/
Cc1cc(C2=NNC(=NC3CC3)SC2)c(C)n1-c1ccccc1	0	79*	6	6	97*
CC1(C(=O)Nc2cnc3ccccc3c2)CCN1Cc1ccc(OC(F)(F)F)cc1 (stereo not drawn)	/	9	/	/	/
Cc1cc(NC(=O)CSc2nnc(-c3cccc(Cl)c3)o2)no1	/	7	-13	/	/
CN(C)Cc1csc(NC(=O)Nc2ccccc2Cc2ccccc2)n1	/	-5	/	/	/
COc1cc(/C=C/c2nc3ccccc3c(=O)[nH]2)ccc1OC(F)F	/	56*	12	/	/
Clc1ccc(Cn2ncc3c(N4CCCCC4)ncnc32)cc1	1.1	8	-19	-3	-6
SMILES	FLuc act counter	C8 TRAIL sens	Platelet DG rel	PPC-1+TRAIL kill	FLuc inhib CS
Cc1ccc2nc(-c3ccc(NC(=O)CN4C(=O)c5ccccc5C4=O)cc3)sc2c1	0.6	47	-2	36	38
O=C(Nc1ccc2c(c1)OCCO2)c1cccc(Br)c1	/	50	12	/	/
CCN(CC)c1ccc(C2=NNC(=O)CC2C)cc1[N+](=O)[O-] (stereo not drawn)	1	17	55*	2	-1
CCCC[C@@H]1CNCCN1CCc1cc(C(F)(F)F)cc(C(F)(F)F)c1	/	11	-6	/	/
O=C(C[C@@H]1C[C@H]2c3cc(NC(=O)c4cccnc4)ccc3O[C@H]2[C@H](CO)O1)NCc1ccc(Oc2ccccc2)cc1	/	8	/	/	/
CC1(C(=O)Nc2ccc3ccccc3c2)CCC(=O)N1CCCn1ccnc1 (stereo not drawn)	/	-1	/	/	/
COc1ccc2c(=O)c(-c3ccc4c(c3)OCO4)coc2c1	0.3	57*	7	40	66*

Assay outcomes as filed in PubChem BioAssay.
